The list is not random: actives were taken first. Their share in the collection is about 1.7%.
IDE cell activ: boosts human insulin-degrading enzyme activity in HEK cells; activation, % at 5.96 µM; actives 0.073% (n = 340,000); FAbeta-B cleavage, fluorescence polarization; 0% vehicle, 100% cell-free pure enzyme wells;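 active = activation above the mean of all tested compounds plus 3 SD, set per screening campaign, cut at about 17% in these data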
Rpn11 inh: inhibitors of human proteasome Rpn11; O00487; human 26S proteasome, Ub4-pepOG fluorescence polarization; 20S core pre-blocked with epoxomicin; inhibition, % at 20 µM; actives 0.59% (n = 360,000);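 active = inhibition at 20 µM, scaled to each plate's controls, above about 33%, limit read from the data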
Target sequence (O00487 whole entry, looked up): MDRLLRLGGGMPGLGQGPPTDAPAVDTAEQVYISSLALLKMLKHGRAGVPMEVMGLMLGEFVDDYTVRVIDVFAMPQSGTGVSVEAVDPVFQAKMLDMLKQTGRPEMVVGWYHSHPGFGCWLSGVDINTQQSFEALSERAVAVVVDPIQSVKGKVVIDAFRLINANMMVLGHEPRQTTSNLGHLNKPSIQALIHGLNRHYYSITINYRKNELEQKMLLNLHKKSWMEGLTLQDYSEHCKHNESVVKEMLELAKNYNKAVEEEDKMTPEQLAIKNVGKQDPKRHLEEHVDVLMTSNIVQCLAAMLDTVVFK
TPT1 inh: inhibitors of Candida albicans tRNA 2'-phosphotransferase TPT1 | recombinant caTPT1, FP RNA substrate dephosphorylation | inhibition, % at 5 µM | actives 0.81% (n = 300,000) | AID 1962;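 active = inhibition above the mean of all tested compounds plus 3 SD, set per screening campaign, cut at about 24% in these data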;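 also: plate controls were DMSO alone for no effect and ferristatin control at 100 nM for full effect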
CSN deneddyl inh: inhibitors of human CSN-mediated cullin deneddylation | Purified CSN, SCF-Nedd8-OG deneddylation, fluorescence polarization | actives 0.38% (n = 360,000) | inhibition, % at 12.5 µM;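 active = pattern-corrected inhibition above about 35%, with an unprinted fluorescence ratio check between 0.5 and 1.5, limit read from the data, passing the limit was not always enough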;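 also: 0% = enzyme with substrate and 100% = substrate without enzyme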
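Assay system: HEK293T-derived human Csn5 enzyme; quantity: 0.24 nM enzyme; medium: Tris/NaCl/DTT buffer, pH 7.5; also added: substrate SCFSkp2-Nedd8OG, 10 nM; doses: 12.5 µM compound; schedule: 90 min reaction at room temperature; signal: FP; read-out: % inhibition of substrate cleavage by Csn5; benchmarks: substrate-only high control, full reaction low control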
IDE cell inh: cellular human IDE inhibition; inhibition, % at 5.59 µM; AID 434962; actives 0.41% (n = 320,000); P14735; HEK cells, FAbetaB cleavage, fluorescence polarization;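 active = percent inhibition above the average of all tested compounds plus 3 SD, set per screening campaign, cut at about 16% in these data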;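 also: IDE supplied by intact live HEK cells; FP after avidin binding of uncleaved biotin substrate so inhibition keeps polarization high; 0% = DMSO wells and 100% = 60 µM reference IDE inhibitor Ii1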
HNF4A DNA FP: change in binding of human HNF4 alpha to DNA; actives 0.3% (n = 360,000); activity change, % at 10 µM; AID 1224865; HNF4a-FITC DNA binding, fluorescence polarization, 1 h; P41235; in the data active = activity change above about 30%, passing the limit was not always enough
TPT1 inh confirm: TPT1 (C. albicans) inhibition, confirmation; AID 2149; actives 74% (n = 2,400); recombinant caTPT1, fluorescence polarization, RNase T1 coupled; inhibition, % at 5 µM; shares compounds with TPT1 inh;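 active = inhibition above the primary screen limit, the mean inhibition of all tested compounds plus 3 SD, cut at about 25% in these data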
RNase T1 inh: blocks Aspergillus oryzae RNase T1, a TPT1 counter-screen | shares compounds with TPT1 inh | RNase T1 cleavage, fluorescence polarization, 1536-well | inhibition, % at 5 µM | actives 83% (n = 2,400);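 active = inhibition above the solvent-only control well mean plus 3 SD, limit set per screening run, cut at about 23% in these data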;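 also: plate controls were DMSO wells with enzyme for no effect and wells without RNase T1 for full effect; inhibitors block cleavage so intact labeled substrate keeps polarization high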
Target sequence (P00651 whole entry, looked up): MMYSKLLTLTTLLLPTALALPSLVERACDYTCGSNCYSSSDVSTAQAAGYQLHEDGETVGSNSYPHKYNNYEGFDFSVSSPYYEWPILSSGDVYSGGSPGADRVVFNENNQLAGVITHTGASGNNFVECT
IDE cell inh cf: confirmation of human insulin-degrading enzyme inhibitors in cells; shares compounds with IDE cell inh; HEK cells, FAbetaB cleavage, fluorescence polarization; inhibition, % at 5.59 µM; actives 51% (n = 1,200);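 active = mean inhibition across triplicate wells above the cutoff set by the earlier primary insulin-degrading enzyme screen, cut at about 16% in these data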;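 also: 0% = DMSO wells and 100% = 60 µM reference IDE inhibitor Ii1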
HEK cytotox: counter-screen for IDE inhibitors: cytotoxicity in HEK cells; shares compounds with IDE cell inh; HEK293 cytotoxicity, ATP luminescence; inhibition, % at 5.59 µM; actives 28% (n = 1,200); in the data active = inhibition above about 22%;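 also: 0% = vehicle wells and 100% = reference cytotoxic drug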
Starred values were filed as active, the others as inactive; nt = no result given.

SMILES	IDE cell activ	Rpn11 inh	TPT1 inh	CSN deneddyl inh	IDE cell inh	HNF4A DNA FP	TPT1 inh confirm	RNase T1 inh	IDE cell inh cf	HEK cytotox
C/C(=N\Nc1ccc([N+](=O)[O-])cc1)c1ccc(O)cc1	nt	nt	94*	14	9	51*	91*	100*	nt	nt
CC1=C/C(=C\c2ccc(Br)o2)C(=O)O1	9	5	6	32	2	-37	nt	nt	nt	nt
CN(C)CCCN(C(=O)COc1ccccc1)c1nc2ccc(F)cc2s1	3	-2	0	3	-4	-3	nt	nt	nt	nt
COc1ccc(C2CC(c3cccs3)=NN2c2ccc(C=O)cc2)cc1 (stereo not given)	nt	nt	65*	nt	30*	nt	67*	72*	19*	14
N#CC1=C(N)SC(N)=C(C#N)C1c1cccc(O)c1	-9	nt	100*	118	20*	91	108*	112*	6	10
CC[n+]1ccc(/C=C/c2c[nH]c3ccccc23)cc1	-14	nt	64*	66	24*	83	60*	67*	41*	71*
CCOC(=O)C1=CCC(c2ccccc2)N(S(=O)(=O)c2ccccc2[N+](=O)[O-])C1 (stereo not given)	nt	-5	nt	-4	nt	0	nt	nt	nt	nt
COc1ccc(/C=C/C(=O)c2ccc(OC)cc2OC)cc1	-3	-2	-2	8	0	-1	nt	nt	nt	nt
Cc1cccc(N=Cc2[nH]c3ccc(Br)c(Cl)c3c2O)c1	-28	11	112*	-3	22*	54	73*	77*	23*	11
CCCN1CCC2(CC1)C(C#N)=C(N)Oc1c2sc2nc(C)cc(C)c12	-13	6	24*	-2	23*	1	19	27*	7	12
COc1ccc2c(Cl)c(C(=O)N/N=C3\CCCC(=O)C3)sc2c1	-18	nt	97*	56	22*	165	121*	115*	31*	11
Cn1cc(C2=C(c3ccc(Cl)cc3Cl)C(=O)NC2=O)c2ccccc21	-56	nt	81*	-74	33*	72	92*	95*	60*	-1
O=C(NCc1ccccc1)c1cc(C2COCCN2S(=O)(=O)c2cccs2)on1 (stereo not given)	nt	-4	nt	-2	nt	-1	nt	nt	nt	nt
CC(=O)c1cc(NC(=O)c2ccc(Cl)cc2)c(=O)oc1/C=C/N(C)C	-43	nt	132*	55*	17*	121*	108*	110*	54*	12
CCCCOc1ccc(S(=O)(=O)NC(=O)C2(C)CCN2C(=O)c2c(C)noc2C)cc1 (stereo not given)	nt	-5	nt	0	nt	1	nt	nt	nt	nt
CC(=O)C1=C(O)C(CSCc2ccccc2)N(C)C1=O (stereo not given)	3	-8	nt	4	nt	-2	nt	nt	nt	nt
COc1ccc2c(n1)Sc1nc3ccccc3nc1N2	-35	nt	41*	31	28*	32	56*	64*	55*	12
CN(C)S(=O)(=O)c1cccc(NC(=O)COc2ccccc2C(=O)NCc2ccccc2)c1	3	-1	nt	3	nt	-2	nt	nt	nt	nt
COc1cc(/C=C/C(=O)O)cc(Br)c1O	7	0	-1	-3	1	2	nt	nt	nt	nt
CC(C)Nc1nc(NC(C)C)nc(Oc2ccc(=O)n(C)n2)n1	-4	-1	-4	5	0	2	nt	nt	nt	nt
CC(=Nc1ccc(O)cc1)c1sc2ccccc2c1O	-28	21	55*	35	27*	19	65*	80*	35*	19
CSc1cccc(NC(=O)C2CCCN(S(C)(=O)=O)C2)c1 (stereo not given)	nt	5	nt	3	nt	2	nt	nt	nt	nt
Cc1ccc(C(=O)Nc2ccnc(-c3cccnc3)n2)cc1	1	2	1	3	0	0	nt	nt	nt	nt
O=C(N/N=C\c1c(O)ccc2ccccc12)c1ccc(Cn2cccn2)o1	-52	nt	40*	-15	42*	12	45*	49*	63*	68*
Cc1cc(C)c2c(c1)NC(C(=O)O)C1CC=CC21 (stereo not given)	3	-20	17	28	0	-40	nt	nt	nt	nt
SMILES	IDE cell activ	Rpn11 inh	TPT1 inh	CSN deneddyl inh	IDE cell inh	HNF4A DNA FP	TPT1 inh confirm	RNase T1 inh	IDE cell inh cf	HEK cytotox
CCCc1cc(N2CCCC(C(=O)Nc3cc(Cl)ccc3OC)C2)n2ncnc2n1 (stereo not given)	-2	-6	-1	-1	7	0	nt	nt	nt	nt
COC(=O)[C@]12CCCCC=C1N(Cc1cccc3ccccc13)C(=O)[C@H](CC(=O)N1CCCCC1)C2	nt	nt	nt	-5	nt	0	nt	nt	nt	nt
c1ccc(CN=C2NN=C(c3ccccc3)CS2)cc1	2	8	5	3	0	-1	nt	nt	nt	nt
CCc1cc(=O)oc2c3c(cc(OCC(=O)Nc4cccnc4)c12)OC(C)(C)CC3	-2	0	0	1	0	5	nt	nt	nt	nt
CN(C)c1ccc(/C=C2\SC(=O)N(CCc3nnc(N)s3)C2=O)cc1	-19	nt	100*	32	30*	97*	92*	102*	22*	14
CC(=O)NCC(=O)OCc1ccc([N+](=O)[O-])cc1	-8	-8	1	-10	0	-2	nt	nt	nt	nt
O=C1/C(=C\c2c(NCCOCCO)nc3ccccn3c2=O)SC(=S)N1Cc1ccco1	-69	nt	86*	97	99*	103	86*	87*	80*	15
CN(C)C(=O)c1ccc(Cc2cn(C)c3ccccc23)nc1	nt	1	nt	3	nt	-1	nt	nt	nt	nt
Cn1c(/C(C#N)=C/c2ccc(-c3ccc(S(N)(=O)=O)cc3)o2)nc2ccccc21	-7	-72	118*	-71	26*	-2	120*	121*	47*	46*
Cc1oc(C)c2c(=O)ccc3c(c12)OC(N)=C(C#N)C3c1ccc(F)cc1 (stereo not given)	-86	nt	31*	27	27*	18	17	28*	68*	10
